Reference: ChEMBL document CHEMBL1131092, “Prodrugs of anthracyclines for use in antibody-directed enzyme prodrug therapy” (J Med Chem, 1998)

Experiments:
L1210 = assay: Inhibitory activity was measured against murine L1210 leukemia cells.; format: functional, cell-based; conditions: Mus musculus
Procedure, shortened: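 Exponentially growing L1210 cells in RPMI were exposed to a range of concentrations for 72 h (37 °C, 5% CO2), with quadruplicate wells and medium-only controls. MTT (2.5 mg/mL in PBS) was added at 65 h, and formazan was dissolved in DMSO after 7 more h. IC50 is 50% growth inhibition versus untreated control; replicate CV <15%.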

[1] = Half life period at 200 ug/mL concentration of prodrug in the presence of 0.1 ug/mL Beta-glucuronidase (Escherichia coli) in phosphate buffer; conditions: in vitro
Escherichia coli = assay: Half life period at 200 ug/mL concentration of prodrug in the presence of 1 ug/mL Beta-glucuronidase (Escherichia coli) in phosphate buffer; conditions: in vitro

SMILES	IC50 (L1210)	T1/2 [1]	T1/2 (Escherichia coli)
COC(=O)[C@@H]1O[C@@H](Oc2ccccc2COC(=O)N[C@@H]2C[C@H](O[C@H]3C[C@](O)(C(C)=O)Cc4c(O)c5c(c(O)c43)C(=O)c3c(OC)cccc3C5=O)O[C@@H](C)[C@H]2O)[C@@H](OC(C)=O)[C@@H](OC(C)=O)[C@@H]1OC(C)=O	5.5 µM	–	–
COc1cccc2c1C(=O)c1c(O)c3c(c(O)c1C2=O)C[C@@](O)(C(=O)CO)C[C@@H]3O[C@H]1C[C@@H](NC(=O)OCc2cc(F)ccc2O[C@@H]2O[C@@H](C(=O)O)[C@@H](O)[C@H](O)[C@@H]2O)[C@H](O)[C@H](C)O1	31 µM	30 min	–
COc1cccc2c1C(=O)c1c(O)c3c(c(O)c1C2=O)C[C@@](O)(C(=O)CO)C[C@@H]3O[C@H]1C[C@@H](NC(=O)OCc2ccc(O[C@@H]3O[C@@H](C(=O)O)[C@@H](O)[C@H](O)[C@@H]3O)c([N+](=O)[O-])c2)[C@H](O)[C@H](C)O1	2.21 µM	37 min	–
COc1cccc2c1C(=O)c1c(O)c3c(c(O)c1C2=O)C[C@@](O)(C(=O)CO)C[C@@H]3O[C@H]1C[C@@H](NC(=O)OCc2ccc(O[C@@H]3O[C@@H](C(=O)O)[C@@H](O)[C@H](O)[C@@H]3O)c(F)c2)[C@H](O)[C@H](C)O1	8.8 µM	26 min	–
COc1cccc2c1C(=O)c1c(O)c3c(c(O)c1C2=O)C[C@@](O)(C(=O)CO)C[C@@H]3O[C@H]1C[C@@H](NC(=O)OCc2cc(Cl)ccc2O[C@@H]2O[C@@H](C(=O)O)[C@@H](O)[C@H](O)[C@@H]2O)[C@H](O)[C@H](C)O1	16.6 µM	> 240 min	30 min
COc1cccc2c1C(=O)c1c(O)c3c(c(O)c1C2=O)C[C@@](O)(C(=O)CO)C[C@@H]3O[C@H]1C[C@@H](NC(=O)OCc2cc([N+](=O)[O-])ccc2O[C@@H]2O[C@@H](C(=O)O)[C@@H](O)[C@H](O)[C@@H]2O)[C@H](O)[C@H](C)O1	16.6 µM	216 min	–
COc1cccc2c1C(=O)c1c(O)c3c(c(O)c1C2=O)C[C@@](O)(C(=O)CO)C[C@@H]3O[C@H]1C[C@@H](NC(=O)OCc2ccc(O[C@@H]3O[C@@H](C(=O)O)[C@@H](O)[C@H](O)[C@@H]3O)c(Cl)c2)[C@H](O)[C@H](C)O1	17 µM	55 min	–
COc1cccc2c1C(=O)c1c(O)c3c(c(O)c1C2=O)C[C@@](O)(C(C)=O)C[C@@H]3O[C@H]1C[C@@H](NC(=O)OCc2ccc(O[C@@H]3O[C@@H](C(=O)O)[C@@H](O)[C@H](O)[C@@H]3O)cc2)[C@H](O)[C@H](C)O1	> 10 µM	–	–
COc1cccc2c1C(=O)c1c(O)c3c(c(O)c1C2=O)C[C@@](O)(C(C)=O)C[C@@H]3O[C@H]1C[C@H](N)[C@H](O)[C@H](C)O1 [DAUNORUBICIN]	0.03 µM	–	–
